Test results reported in ChEMBL document CHEMBL4229530, “5-Adamantan thiadiazole-based thiazolidinones as antimicrobial agents. Design, synthesis, molecular docking and evaluation” (2018).
In brackets after ≈: the same amount, converted by molar mass.

Legend:
Staphylococcus aureus [1] = experiment: Antibacterial activity against Staphylococcus aureus ATCC 6538 after 24 hrs by INT dye based microdilution assay; assay type: functional; settings: ATCC 6538, 24 h
In short: (§1)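 Broth microdilution in tryptic soy broth: overnight bacterial culture adjusted to 1×10^5 CFU/mL, 1.0×10^4 CFU per well; compounds dissolved in 5% DMSO, tested at 0.001-1.0 mg/ml; 24 h at 37°C. Streptomycin and ampicillin as positive controls, 5% DMSO as negative control; duplicate, repeated three times.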

Bacillus cereus = experiment: Antibacterial activity against Bacillus cereus after 24 hrs by INT dye based microdilution assay; assay type: functional; in short: as §1
Listeria monocytogenes = experiment: Antibacterial activity against Listeria monocytogenes NCTC 7973 after 24 hrs by INT dye based microdilution assay; assay type: functional; settings: NCTC 7973, 24 h; in short: as §1
Micrococcus flavus = experiment: Antibacterial activity against Micrococcus flavus ATCC 10240 after 24 hrs by INT dye based microdilution assay; assay type: functional; settings: ATCC 10240, 24 h; in short: as §1
Salmonella typhimurium = experiment: Antibacterial activity against Salmonella typhimurium ATCC 13311 after 24 hrs by INT dye based microdilution assay; assay type: functional, Salmonella enterica subsp. enterica serovar Typhimurium; settings: Salmonella enterica, ATCC 13311, 24 h; in short: as §1
Enterobacter cloacae = experiment: Antibacterial activity against Enterobacter cloacae after 24 hrs by INT dye based microdilution assay; assay type: functional; in short: as §1
Pseudomonas aeruginosa [2] = experiment: Antibacterial activity against Pseudomonas aeruginosa ATCC 27853 after 24 hrs by INT dye based microdilution assay; assay type: functional; settings: ATCC 27853, 24 h; in short: as §1
Escherichia coli [3] = experiment: Antibacterial activity against Escherichia coli ATCC 35210 after 24 hrs by INT dye based microdilution assay; assay type: functional; settings: ATCC 35210, 24 h; in short: as §1
Aspergillus fumigatus = experiment: Antifungal activity against Aspergillus fumigatus isolate 1022 after 72 hrs by serial dilution assay; assay type: functional; settings: isolate 1022, 72 h
In short: (§2)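 Modified microdilution: fungal spores washed off malt agar with sterile 0.85% saline plus 0.1% Tween 80, adjusted to about 1.0×10^5 per 100 µL well. Compounds in 5% DMSO (0.001-1.0 mg/ml) in malt broth; 72 h at 28°C on rotary shaker (160 rpm). MIC is lowest concentration without visible growth under binocular microscope. Bifonazole and ketoconazole controls (1-3500 µg/mL); three independent experiments in duplicate.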

Aspergillus versicolor = experiment: Antifungal activity against Aspergillus versicolor ATCC 11730 after 72 hrs by serial dilution assay; assay type: functional; settings: ATCC 11730, 72 h; in short: as §2
Aspergillus ochraceus = experiment: Antifungal activity against Aspergillus ochraceus ATCC 12066 after 72 hrs by serial dilution assay; assay type: functional; settings: ATCC 12066, 72 h; in short: as §2
Aspergillus niger = experiment: Antifungal activity against Aspergillus niger ATCC 6275 after 72 hrs by serial dilution assay; assay type: functional; settings: ATCC 6275, 72 h; in short: as §2
Trichoderma viride = experiment: Antifungal activity against Trichoderma viride IAM 5061 after 72 hrs by serial dilution assay; assay type: functional; settings: IAM 5061, 72 h; in short: as §2
Talaromyces funiculosus = experiment: Antifungal activity against Penicillium funiculosum ATCC 36839 after 72 hrs by serial dilution assay; assay type: functional; settings: ATCC 36839, 72 h; in short: as §2
Penicillium ochrochloron = experiment: Antifungal activity against Penicillium ochrochloron ATCC 9112 after 72 hrs by serial dilution assay; assay type: functional; settings: ATCC 9112, 72 h; in short: as §2
Penicillium verrucosum = experiment: Antifungal activity against Penicillium cyclopium var verucosum after 72 hrs by serial dilution assay; assay type: functional; in short: as §2
Staphylococcus aureus [4] = experiment: Antibacterial activity against methicillin-resistant Staphylococcus aureus after 24 hrs by INT dye based microdilution assay; assay type: functional
In short: (§3)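 Broth microdilution in tryptic soy broth. Overnight culture adjusted to 1×10^5 CFU/mL, giving 1.0×10^4 CFU per well. Compounds dissolved in 5% DMSO and tested at 0.001-1.0 mg/ml. Plates incubated 24 h at 37°C. INT (0.2 mg/mL) then added, with 30 min at 37°C. Duplicate, repeated three times.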

Pseudomonas aeruginosa [5] = experiment: Antibacterial activity against drug-resistant Pseudomonas aeruginosa after 24 hrs by INT dye based microdilution assay; assay type: functional; in short: as §3
Escherichia coli [6] = experiment: Antibacterial activity against drug-resistant Escherichia coli after 24 hrs by INT dye based microdilution assay; assay type: functional; in short: as §3

O=C1N/C(=N\c2nnc(C34CC5CC(CC(C5)C3)C4)s2)S/C1=C/c1cccc(Cl)c1Cl
MIC (Staphylococcus aureus [1]): 0.244 µM (≈ 0.12 µg/mL) | MIC (Bacillus cereus): 244 µM (≈ 120 µg/mL) | MIC (Listeria monocytogenes): 244 µM (≈ 120 µg/mL) | MIC (Micrococcus flavus): 244 µM (≈ 120 µg/mL) | MIC (Salmonella typhimurium): 122 µM (≈ 60 µg/mL) | MIC (Enterobacter cloacae): 244 µM (≈ 120 µg/mL) | MIC (Pseudomonas aeruginosa [2]): 122 µM (≈ 60 µg/mL) | MIC (Escherichia coli [3]): 0.244 µM (≈ 0.12 µg/mL) | MIC (Aspergillus fumigatus): 163 µM (≈ 80.1 µg/mL) | MIC (Aspergillus versicolor): 163 µM (≈ 80.1 µg/mL) | MIC (Aspergillus ochraceus): 163 µM (≈ 80.1 µg/mL) | MIC (Aspergillus niger): 163 µM (≈ 80.1 µg/mL) | MIC (Trichoderma viride): 163 µM (≈ 80.1 µg/mL) | MIC (Talaromyces funiculosus): 326 µM (≈ 160 µg/mL) | MIC (Penicillium ochrochloron): 163 µM (≈ 80.1 µg/mL) | MIC (Penicillium verrucosum): 0.163 µM (≈ 0.0801 µg/mL) | MIC (Staphylococcus aureus [4]): 0.183 µM (≈ 0.09 µg/mL) | MIC (Pseudomonas aeruginosa [5]): 183 µM (≈ 90 µg/mL) | MIC (Escherichia coli [6]): 0.183 µM (≈ 0.09 µg/mL)

Cc1ccc(/C=C2/S/C(=N/c3nnc(C45CC6CC(CC(C6)C4)C5)s3)NC2=O)cc1
MIC (Staphylococcus aureus [1]): 0.115 µM (≈ 0.05 µg/mL) | MIC (Bacillus cereus): 115 µM (≈ 50 µg/mL) | MIC (Listeria monocytogenes): 59.3 µM (≈ 25.9 µg/mL) | MIC (Micrococcus flavus): 115 µM (≈ 50 µg/mL) | MIC (Salmonella typhimurium): 59.3 µM (≈ 25.9 µg/mL) | MIC (Enterobacter cloacae): 115 µM (≈ 50 µg/mL) | MIC (Pseudomonas aeruginosa [2]): 115 µM (≈ 50 µg/mL) | MIC (Escherichia coli [3]): 0.115 µM (≈ 0.05 µg/mL) | MIC (Aspergillus fumigatus): 367 µM (≈ 160 µg/mL) | MIC (Aspergillus versicolor): 183 µM (≈ 79.9 µg/mL) | MIC (Aspergillus ochraceus): 183 µM (≈ 79.9 µg/mL) | MIC (Aspergillus niger): 183 µM (≈ 79.9 µg/mL) | MIC (Trichoderma viride): 367 µM (≈ 160 µg/mL) | MIC (Talaromyces funiculosus): 183 µM (≈ 79.9 µg/mL) | MIC (Penicillium ochrochloron): 183 µM (≈ 79.9 µg/mL) | MIC (Penicillium verrucosum): 0.183 µM (≈ 0.0801 µg/mL) | MIC (Staphylococcus aureus [4]): 0.115 µM (≈ 0.0501 µg/mL) | MIC (Pseudomonas aeruginosa [5]): 115 µM (≈ 50.1 µg/mL) | MIC (Escherichia coli [6]): 0.115 µM (≈ 0.0501 µg/mL)

COc1ccc(/C=C2/S/C(=N/c3nnc(C45CC6CC(CC(C6)C4)C5)s3)NC2=O)cc1
MIC (Staphylococcus aureus [1]): 0.0448 µM (≈ 0.0203 µg/mL) | MIC (Bacillus cereus): 99.5 µM (≈ 45 µg/mL) | MIC (Listeria monocytogenes): 44.8 µM (≈ 20.3 µg/mL) | MIC (Micrococcus flavus): 99.5 µM (≈ 45 µg/mL) | MIC (Salmonella typhimurium): 44.8 µM (≈ 20.3 µg/mL) | MIC (Enterobacter cloacae): 99.5 µM (≈ 45 µg/mL) | MIC (Pseudomonas aeruginosa [2]): 99.5 µM (≈ 45 µg/mL) | MIC (Escherichia coli [3]): 0.0995 µM (≈ 0.045 µg/mL) | MIC (Aspergillus fumigatus): 99.8 µM (≈ 45.2 µg/mL) | MIC (Aspergillus versicolor): 99.8 µM (≈ 45.2 µg/mL) | MIC (Aspergillus ochraceus): 99.8 µM (≈ 45.2 µg/mL) | MIC (Aspergillus niger): 179 µM (≈ 81 µg/mL) | MIC (Trichoderma viride): 179 µM (≈ 81 µg/mL) | MIC (Talaromyces funiculosus): 99.8 µM (≈ 45.2 µg/mL) | MIC (Penicillium ochrochloron): 99.8 µM (≈ 45.2 µg/mL) | MIC (Penicillium verrucosum): 0.0998 µM (≈ 0.0452 µg/mL) | MIC (Staphylococcus aureus [4]): 0.111 µM (≈ 0.0501 µg/mL) | MIC (Pseudomonas aeruginosa [5]): 111 µM (≈ 50.1 µg/mL) | MIC (Escherichia coli [6]): 0.0553 µM (≈ 0.025 µg/mL)
